Measurements: ChEMBL document CHEMBL4038305, “Benzoxaborole Antimalarial Agents. Part 5. Lead Optimization of Novel Amide Pyrazinyloxy Benzoxaboroles and Identification of a Preclinical Candidate” (J Med Chem, 2017)

Key:
[1] = tested on: Plasmodium falciparum; test: Antimalarial activity against chloroquine-sensitive Plasmodium falciparum 3D7 infected in human erythrocytes assessed as reduction in [3H]-hypoxanthine incorporation preincubated for 24 hrs followed by [3H]-hypoxanthine addition measured after 24 hrs by scintillation counting method; type: functional, cell-based
Procedure, shortened: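 P. falciparum 3D7 cultures were exposed to the compound for 48 h, with atovaquone as the reference control. IC50 was taken from three replicates.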

[2] = tested on: Plasmodium falciparum; test: Antimalarial activity against chloroquine-resistant Plasmodium falciparum W2 infected in human erythrocytes after 48 hrs by YOYO-1 dye based flow cytometric analysis; type: functional, cell-based; details: W2, 48 h
Procedure, shortened: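 P. falciparum W2 cultures were exposed to the compound for 48 h, with artemisinin and chloroquine as reference controls. IC50 was taken from two independent replicates.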

SMILES: Cc1c(Oc2cnc(C(=O)NC(C)C(C)O)cn2)ccc2c1B(O)OC2 (stereo unspecified)
- IC50 [1]: 1460 nM
- IC50 [2]: 513 nM

SMILES: Cc1c(Oc2cnc(C(=O)N[C@@H]3CCC[C@@H]3O)cn2)ccc2c1B(O)OC2 (relative stereo)
- IC50 [1]: 181 nM
- IC50 [2]: 292 nM

SMILES: Cc1c(Oc2cnc(C(=O)NCC(C)(C)O)cn2)ccc2c1B(O)OC2
- IC50 [1]: 554 nM
- IC50 [2]: 334 nM
